According to ChEMBL document CHEMBL1157582, “Synthesis and uptake of fluorescence-labeled Combi-molecules by P-glycoprotein-proficient and -deficient uterine sarcoma cells MES-SA and MES-SA/DX5” (J Med Chem, 2010):
Active and inactive are the calls of the source. The calls are words filed in the database; no cut-off is given here.

What was measured:
[1] = Stability in serum assessed as half life by UV spectrophotometry; assay type: ADME, cell-free
[2] = Antiproliferative activity against human MES-SA/Dx5 cells after 96 hrs by SRB assay; assay type: functional, cell-based; conditions: MES-SA/Dx5, 96 h
Summary of the method: (§1)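 Cells plated at 5000/well, attached overnight, then exposed to a range of drug concentrations for 96 h. Fixed with trichloroacetic acid (1 h, 4 °C), stained with 0.4% sulforhodamine B (2 h, room temperature), dye dissolved in 10 mM Tris base pH 10.0, OD read at 492 nm. IC50 taken from sigmoidal dose-response fit. At least three independent experiments in triplicate. DMSO ≤0.1% (v/v).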

[3] = Antiproliferative activity against human MES-SA cells after 96 hrs by SRB assay; assay type: functional, cell-based
[4] = test system: MES-SA; experiment: Induction of DNA damage in human MES-SA cells assessed as increase in comet-tail length by alkaline comet assay; assay type: functional, cell-based
[5] = test system: MDA-MB-468; experiment: Antiproliferative activity against human MDA-MB-468 cells after 96 hrs by SRB assay; assay type: functional, cell-based; conditions: MDA-MB-468, 96 h; summary of the method: as §1
[6] = test system: MES-SA/Dx5; experiment: Induction of DNA damage in human MES-SA/Dx5 cells assessed as increase in comet-tail length by alkaline comet assay; assay type: functional, cell-based
[7] = Cellular uptake in human MES-SA cells after 2 hrs by flow cytometry; assay type: ADME, cell-based
[8] = Cellular uptake in human MES-SA cells at 25 uM after 2 hrs by fluorescence microscopy; assay type: ADME, cell-based
Summary of the method: (§2)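 Cells plated at 70% confluence and left to adhere overnight. Treated with 0, 25 or 50 μM for 2 h, washed twice with PBS, then imaged live without fixation at 40× under fluorescence; blue aminoquinazoline and green dansylated species captured through separate filters.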

[9] = target: Epidermal growth factor receptor (Homo sapiens, UniProt P00533); experiment: Inhibition of EGFR
[10] = Cellular uptake in human MES-SA/Dx5 cells at 25 uM after 2 hrs by fluorescence microscopy; assay type: ADME, cell-based; conditions: mes-sa/dx5, 2 h; summary of the method: as §2
[11] = Cellular uptake in human MES-SA/Dx5 cells after 2 hrs by flow cytometry; assay type: ADME, cell-based; conditions: mes-sa/dx5, 2 h
[12] = test system: MES-SA; experiment: Selectivity ratio of IC50 for human MES-SA cells to IC50 for human MES-SA/Dx5 cells; assay type: functional

Sequence of Epidermal growth factor receptor (P00533 whole entry): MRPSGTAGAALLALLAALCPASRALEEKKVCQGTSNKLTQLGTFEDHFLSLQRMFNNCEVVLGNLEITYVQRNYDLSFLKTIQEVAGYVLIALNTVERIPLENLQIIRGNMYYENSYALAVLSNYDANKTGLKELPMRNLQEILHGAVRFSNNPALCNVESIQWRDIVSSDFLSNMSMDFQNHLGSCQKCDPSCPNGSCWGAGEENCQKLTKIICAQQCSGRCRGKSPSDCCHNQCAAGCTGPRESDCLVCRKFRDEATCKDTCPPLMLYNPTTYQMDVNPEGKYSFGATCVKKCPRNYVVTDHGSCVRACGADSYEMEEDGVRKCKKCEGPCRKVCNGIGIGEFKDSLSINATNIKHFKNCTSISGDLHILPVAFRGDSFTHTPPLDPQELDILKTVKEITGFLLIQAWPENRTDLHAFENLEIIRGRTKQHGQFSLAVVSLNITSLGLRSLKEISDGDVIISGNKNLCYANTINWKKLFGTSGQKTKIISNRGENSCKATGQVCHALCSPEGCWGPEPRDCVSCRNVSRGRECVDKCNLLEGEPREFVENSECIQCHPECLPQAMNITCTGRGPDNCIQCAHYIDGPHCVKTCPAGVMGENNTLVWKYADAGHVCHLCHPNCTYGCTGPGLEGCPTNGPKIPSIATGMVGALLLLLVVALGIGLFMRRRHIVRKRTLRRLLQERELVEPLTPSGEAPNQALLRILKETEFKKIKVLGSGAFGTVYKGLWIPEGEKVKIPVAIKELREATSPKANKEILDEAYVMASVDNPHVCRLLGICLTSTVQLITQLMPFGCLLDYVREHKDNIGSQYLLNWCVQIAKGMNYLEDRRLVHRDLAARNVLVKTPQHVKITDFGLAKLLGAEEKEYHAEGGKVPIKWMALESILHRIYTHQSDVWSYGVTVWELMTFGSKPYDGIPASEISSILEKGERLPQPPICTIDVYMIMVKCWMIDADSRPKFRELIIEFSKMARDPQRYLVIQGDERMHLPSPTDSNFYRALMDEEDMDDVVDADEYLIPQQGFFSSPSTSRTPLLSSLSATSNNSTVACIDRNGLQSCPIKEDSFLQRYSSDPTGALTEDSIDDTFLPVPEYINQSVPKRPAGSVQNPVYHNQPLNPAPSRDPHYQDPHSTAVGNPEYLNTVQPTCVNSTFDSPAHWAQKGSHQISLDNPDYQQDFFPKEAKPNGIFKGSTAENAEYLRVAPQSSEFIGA

half-life [1]	IC50 [5]	Drug uptake [7]	Drug uptake [8]	IC50 [9]	Drug uptake [10]	Drug uptake [11]	SMILES	IC50 [2]	IC50 [3]	Activity [4]	Activity [6]	Ratio IC50 [12]
108 min							CN(C)CCN/N=N/c1ccc2ncnc(Nc3cccc(Cl)c3)c2c1					
	5.2 µM						CN(CCN/N=N/c1ccc2ncnc(Nc3cccc(Cl)c3)c2c1)CCNS(=O)(=O)c1cccc2c(N(C)C)cccc12	9.34 µM	8.57 µM	Active	Active	
21.7 min		Active	Active	0.6 µM	Active	Active	CN(CCN=NNc1ccc2ncnc(Nc3cccc(Cl)c3)c2c1)CCNS(=O)(=O)c1cccc2c(N(C)C)cccc12					
4.96 min	9.1 µM	Active	Active	1.4 µM	Active	Active	CN(C)c1cccc2c(S(=O)(=O)NCCN=NNc3ccc4ncnc(Nc5cccc(Cl)c5)c4c3)cccc12	16.6 µM	26.6 µM			1.6
		Active	Active				COc1cccc2c1C(=O)c1c(O)c3c(c(O)c1C2=O)C[C@@](O)(C(=O)CO)C[C@@H]3O[C@H]1C[C@H](N)[C@H](O)[C@H](C)O1 [DOXORUBICIN]	3.1 µM		Active	Active	
